# Rows were chosen to be rich in hits. Some 2.1% of all compounds tested hit in one or more screens of this group.
# C2C12 statin: suppression of simvastatin myotoxicity. 330,000 compounds, 0.78% hits. rescue of ATP level, % at 7.49 µM. C2C12 myotubes + simvastatin, ATP luminescence, 48 h; scaled: DMSO 0, geranylgeraniol control 100;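 active means mean ATP rescue above about 67%, or every replicate alone reaching that limit, limit read from the data, passing the limit was not always enough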;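 further: myotubes were challenged with 10 µM simvastatin during compound exposure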
# Cneo AK release: Cryptococcus neoformans lysis via adenylate kinase release; lysis activity, % at 15 µM; C. neoformans lysis, adenylate kinase release luminescence, 4 h; normalised: neutral wells 0, clomiphene wells 100; AID 651654; 360,000 compounds, 0.2% hits;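 active means mean lysis activity across replicates of at least 80%, whatever share of replicates individually reach that level; inactive means mean lysis activity below 80%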
#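 Material – log-phase Cryptococcus neoformans yeast cells · Input – 5 × 10^6 yeast cells/mL · Medium – fresh YPD growth medium · Doses – single compound concentration per well · Timing – static 4 h at 37 °C with compound, 1 h detection · Detection – adenylate kinase release luminescence · Read-out – signal increase indicating cell lysis · Control set – Clomiphene as positive lysis control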
# Xi reactivation: activators of X-chromosome reactivation in mouse fibroblasts | XiGFP mouse fibroblasts, % GFP-positive cells imaging, 3 d; cells co-treated with 5-aza-dC sensitizer; scaled so ellipticine positive control = 100% | activation, % at 7.58 µM | 360,000 compounds, 0.055% hits | AID 743238;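 active means mean normalized replicate activation at least 10% and every replicate at or above 10%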;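 further: 0% = median of on-plate neutral control wells and 100% = ellipticine 6 µM median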
#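 System: XiGFP fibroblasts, SV40-immortalized. Medium: DMEM plus 5-aza-dC sensitizer. Doses: single point. Timing: 3 d treatment, 15 min room-temperature fixation. Control set: ellipticine 6 µM.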
# DENV2 CPE rescue: protects cells from dengue virus 2 cytopathic effect; DENV2-infected cells, cytopathic effect rescue, plate reader; CPE inhibition, % at 9.99 µM; 350,000 compounds, 1.7% hits; AID 651640; in the data active means CPE inhibition above about 20%, passing the limit was not always enough; tested in BHK-21 cells;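 further: 0% = median of neutral control wells and 100% = median of positive control wells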
# * hit, by the source's call; nt = no result shown; ! = not active in a repeat.
SMILES,C2C12 statin,Cneo AK release,Xi reactivation,DENV2 CPE rescue
COc1ccc(C(=O)N2C[C@@H]3[C@H](c4ccccc42)[C@@H](CO)N3C(=O)c2cccc(F)c2)cc1,1.1,-4.3,0.0,-10.0
C/C=C/c1ccc([C@H]2[C@H](CO)N(C(C)=O)[C@H]2CNC(=O)CC2CC2)cc1,6.7,-0.3,0.1,-6.7
CC[C@@]1(C(=O)OC)N[C@H](CN(C)C(=O)NC(C)C)[C@@H]2C(=O)N(Cc3ccccc3)C(=O)[C@@H]21,6.5,-1.5,0.0,7.4
COc1ccccc1-c1cnc2c(c1)C(=O)N([C@@H](C)CO)C[C@@H](C)[C@@H](CN(C)CC1CCOCC1)O2,5.0,28.1,-0.6,0.0
C[C@H](CO)N1C[C@H](C)[C@H](CN(C)S(=O)(=O)c2ccc(C(F)(F)F)cc2)OCc2ccccc2-c2ccccc2C1=O,8.3,-1.9,-0.2,33.1*
Nc1nnnn1/N=C/c1ccccn1,83.4*,-1.9,nt,6.2
CCN1/C(=C/c2ccc3cc(C)ccc3[n+]2CC)Sc2cc(C)c(C)cc21,-80.1,nt,162.1*,4.6
COC(=O)C[C@H]1C[C@H]2c3cc(NC(=O)CN(C)C)ccc3O[C@H]2[C@@H](CO)O1,-0.8,-0.6,0.3,4.9
C[C@@H]1CCCCO[C@@H](CN(C)C(=O)CCC(F)(F)F)[C@H](C)CN([C@@H](C)CO)C(=O)c2cc(NC(=O)c3ccccc3)ccc2O1,nt,-1.9,-0.1,14.1
Cc1ccc(S(=O)(=O)N(C)C[C@H]2Oc3c(NC(=O)c4cc(C)nn4C)cccc3C(=O)N([C@H](C)CO)C[C@@H]2C)cc1,nt,nt,3.9,nt
Cc1oc2c(C)c3oc(=O)c(CCC(=O)NCCN4CCOCC4)c(C)c3cc2c1C,-2.9,0.6,nt,29.2*
Cc1ccc(S(=O)(=O)Nc2ccc3c(c2)C(=O)N([C@@H](C)CO)C[C@H](C)[C@H](CN(C)C(=O)Nc2cccc4ccccc24)O3)cc1,13.8,-6.1,-1.0,1.9
NC(=O)CSc1nc(-c2ccccc2)nc2c1CCCC2,nt,nt,0.1,nt
CC(C)(C)C(=O)COC(=O)CNC(=O)c1ccc(Oc2ccccc2)cc1,140.8*,-1.0,nt,nt
C[C@H](CO)N1C[C@H](C)[C@@H](CN(C)Cc2ccc3c(c2)OCO3)Oc2ccc(NC(=O)Cc3cn(C)c4ccccc34)cc2C1=O,18.8,-0.7,-0.6,4.6
COc1ccc(-c2oc(=O)c3cc(OC)c(OC)cc3c2/C=C/c2cccc([N+](=O)[O-])c2)cc1,-103.3,3.5,0.0,33.7*
C[C@H]1CN([C@@H](C)CO)C(=O)Cc2cc(NC(=O)CCC(F)(F)F)ccc2O[C@H]1CN(C)Cc1ccc(-c2ccccc2)cc1,0.4,5.3,-0.4,57.3*
C[C@@H]1CCCCO[C@H](CN(C)Cc2ccc(Cl)c(Cl)c2)[C@@H](C)CN([C@H](C)CO)C(=O)c2cc(NS(=O)(=O)c3ccccc3)ccc2O1,nt,-0.9,-0.2,32.1*
Nc1cccnc1Oc1ccc(F)cc1,1.5,nt,0.0,0.0
O=C1C/C(=C/NCc2ccccc2)C(=O)N1,95.2*,-3.9,nt,nt
C[C@@H]1CN([C@@H](C)CO)C(=O)Cc2cc(NS(=O)(=O)c3ccc(Cl)cc3)ccc2O[C@H]1CN(C)Cc1ccc(-c2ccccc2)cc1,68.8*,nt,0.0,nt
Cc1ccc(CSCC(=O)Nc2ccc3c(c2)OCO3)cc1,102.7*,0.9,nt,nt
C[C@H](CO)N1C[C@H](C)[C@@H](CN(C)Cc2ccc(-c3ccccc3)cc2)Oc2ccc(NC(=O)Cc3ccccc3)cc2CC1=O,76.1*,-0.4,0.3,-8.9
O=C(c1ccccc1F)N1CC2(C1)[C@H](c1ccccc1)[C@H](CO)N2CC1CCCC1,nt,nt,0.0,-1.6
COC(=O)[C@]1(Cc2ccccc2)N[C@H](CN(C)C(C)=O)[C@@H]2C(=O)N(C)C(=O)[C@@H]21,1.9,0.6,-0.1,22.5*
SMILES,C2C12 statin,Cneo AK release,Xi reactivation,DENV2 CPE rescue
O=C(C#Cc1ccccc1)Nc1ccc(F)cc1,6.6,-1.8,0.1,-3.7
C[C@@H]1CCCCO[C@@H](CN(C)C(=O)NC2CCCCC2)[C@H](C)CN([C@H](C)CO)C(=O)c2cc(NC(=O)C3CCCCC3)ccc2O1,16.8,-1.9,0.2,-5.6
COc1cc(S(=O)(=O)NCc2ccncc2)c(OC)cc1Br,nt,17.4,0.0,27.7*
O=C1OC(c2ccccc2)(N(Nc2ccccc2)c2ccccc2)c2ccccc21 (stereo not given),-6.0,0.1,0.0,23.9*
CCCCN(C(=O)CSc1nnc(-c2ccccc2)o1)c1c(N)n(CCC)c(=O)[nH]c1=O,5.1,-2.7,0.1,79.5*
CCCC(=O)Nc1ccc2c(c1)C(=O)N(C)C[C@H](OC)[C@H](C)CN(C(=O)CN(C)C)[C@@H](C)CO2,4.5,-1.1,-0.1,2.2
C[C@H](CO)N1C[C@H](C)[C@@H](CN(C)C(=O)CN(C)C)Oc2cc(Br)ccc2S1(=O)=O,6.2,-1.5,0.5,33.1*
